Measured values as given in ChEMBL document CHEMBL1122125, “Synthesis and in vivo antitumor activity of potential 5-fluorouracil prodrugs” (1982).

What was measured:
Type in all cases: functional
[1] = system: Mus musculus; experiment: Antitumor activity was determined for average 7-day weight change against P-388 leukemia in mice at a dose of 320 mg/kg
Summary of the method: (§1)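 Male B6D2F1J mice given 10⁶ P-388 cells ip on day 0, then treated ip once daily on days 1-4 (qd × 4), 5 mice per dose group. Compounds dosed in sterile saline, except one lipophilic thioether given in 10% Tween 80. Mice weighed on days 1 and 7; mean weight per mouse on day 1 and 7-day weight change reported in g and as percent.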

[2] = system: Mus musculus; experiment: Antitumor activity was determined for average 7-day weight change against P-388 leukemia in mice at a dose of 640 mg/kg; summary of the method: as §1
[3] = system: Mus musculus; experiment: Antitumor activity was determined for average weight on day 1 against P-388 leukemia in mice at a dose of 320 mg/kg
Summary of the method: (§2)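 Male B6D2F1J mice, groups of 5, inoculated ip with 10⁶ P-388 cells on day 0. Drug given ip on days 1-4 (qd × 4) in sterile saline, or in 10% Tween 80 for the poorly water-soluble thioether. Average weight per mouse recorded on day 1, with reweighing on day 7 for percent weight change. Untreated control groups had 10-17 animals per experiment.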

[4] = system: Mus musculus; experiment: Antitumor activity was determined for average weight on day 1 against P-388 leukemia in mice at a dose of 640 mg/kg; summary of the method: as §2
[5] = system: Mus musculus; experiment: Antitumor activity was determined for average weight on day 1 against P-388 leukemia in mice at a dose of 80 mg/kg; summary of the method: as §2
[6] = system: Mus musculus; experiment: Antitumor activity was determined for average 7-day weight change against P-388 leukemia in mice at a dose of 80 mg/kg; summary of the method: as §1
[7] = system: Mus musculus; experiment: Antitumor activity was determined for average weight on day 1 against P-388 leukemia in mice at a dose of 160 mg/kg; summary of the method: as §1
[8] = system: Mus musculus; experiment: Percent increase in life span against P-388 leukemia in mice was determined at a dose of 320 mg/kg; settings: P388
Summary of the method: (§3)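 Male B6D2F1J mice, 5 per dose group, received 10⁶ P-388 cells ip on day 0. Dosing was ip qd × 4 on days 1-4 in sterile saline, or 10% Tween 80 for the butyl thioether. Median survival times of treated (T) and untreated control (C, 10-17 mice) groups were compared: %ILS = [(T/C) − 1]100. Weights taken on days 1 and 7.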

[9] = system: Mus musculus; experiment: Percent increase in life span against P-388 leukemia in mice was determined at a dose of 640 mg/kg; settings: P388; summary of the method: as §3
[10] = system: Mus musculus; experiment: Percent increase in life span against P-388 leukemia in mice was determined at a dose of 80 mg/kg; settings: P388; summary of the method: as §3
[11] = system: Mus musculus; experiment: Antitumor activity was determined for average 7-day weight change against P-388 leukemia in mice at a dose of 160 mg/kg; summary of the method: as §1
[12] = system: Mus musculus; experiment: Percent increase in life span against P-388 leukemia in mice was determined at a dose of 160 mg/kg; settings: P388; summary of the method: as §3
[13] = system: Mus musculus; experiment: Antitumor activity was determined for survival range of mice against P-388 leukemia in mice at a dose of 640 mg/kg
Summary of the method: (§4)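 Male B6D2F1J mice implanted ip with 10⁶ P-388 cells on day 0; test agents given ip on days 1–4 (qd × 4) in sterile saline, or in 10% Tween 80 for the lipophilic thioether. Groups of 5 treated mice, with 10–17 untreated controls per experiment. Mice weighed on days 1 and 7 to give the 7-day weight change in g and %. Survival recorded in days as median and range.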

[14] = system: Mus musculus; experiment: Antitumor activity was determined for survival range of mice against P-388 leukemia in mice at a dose of 80 mg/kg
Summary of the method: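 Male B6D2F1J mice, 5 per dose group, implanted ip with 10⁶ P-388 leukemia cells on day 0. Drug given ip daily on days 1-4 (qd × 4) in sterile saline, or in 10% Tween 80 for the butyl thioether. Survival range recorded in days. Untreated control groups had 10-17 animals per experiment. Mice weighed on days 1 and 7.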

[15] = system: Mus musculus; experiment: Antitumor activity was determined for median survival of mice against P-388 leukemia in mice at a dose of 80 mg/kg; summary of the method: as §4
[16] = system: Mus musculus; experiment: Antitumor activity was determined for survival range of mice against P-388 leukemia in mice at a dose of 160 mg/kg; summary of the method: as §4
[17] = system: Mus musculus; experiment: Antitumor activity was determined for survival range of mice against P-388 leukemia in mice at a dose of 320 mg/kg; summary of the method: as §4
[18] = system: Mus musculus; experiment: Antitumor activity was determined for median survival of mice against P-388 leukemia in mice at a dose of 640 mg/kg; summary of the method: as §4
[19] = system: Mus musculus; experiment: Antitumor activity was determined for median survival of mice against P-388 leukemia in mice at a dose of 320 mg/kg; summary of the method: as §4
[20] = system: Mus musculus; experiment: Antitumor activity was determined for 7-day average percent weight change against P-388 leukemia in mice at a dose of 160 mg/kg; summary of the method: as §1
[21] = system: Mus musculus; experiment: Antitumor activity was determined for 7-day average percent weight change against P-388 leukemia in mice at a dose of 320 mg/kg; summary of the method: as §1
[22] = system: Mus musculus; experiment: Antitumor activity was determined for 7-day average percent weight change against P-388 leukemia in mice at a dose of 640 mg/kg; summary of the method: as §1
[23] = system: Mus musculus; experiment: Antitumor activity was determined for 7-day average percent weight change against P-388 leukemia in mice at a dose of 80 mg/kg; summary of the method: as §1
[24] = system: L1210; experiment: Evaluated for cytotoxicity against L1210 mouse leukemia cells; settings: read-out: ID50 (the source's name)
Summary of the method: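 L1210 murine leukemia cells in Eagle's minimal essential medium with 15% fetal calf serum, streptomycin (100 μg/mL), penicillin (100 units/mL) and 0.05 mM 2-mercaptoethanol. Cells counted by Coulter counter after 48 h exposure. ID50 is the 50% growth-inhibitory dose. Triplicate assays, standard deviation ±10%.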

[25] = system: Mus musculus; experiment: Antitumor activity was determined for median survival of mice against P-388 leukemia in mice at a dose of 160 mg/kg; summary of the method: as §4

With C[C@H]1O[C@@H](n2cc(F)c(=O)[nH]c2=O)[C@H](O)[C@@H]1O [DOXIFLURIDINE] the Average weight [1] was -1.4 g mouse-1, the Average weight [2] was -5.6 g mouse-1 and the Average weight [3] was 26.2 g mouse-1. For the same compound, the Average weight [4] was 27 g mouse-1, the Average weight [5] was 28.6 g mouse-1 and the Average weight [6] was 2.2 g mouse-1. The Average weight [7] was 26.8 g mouse-1, the ILS at 320 mg/kg [8] was 54% and the ILS at 640 mg/kg [9] was 54%. The ILS at 80 mg/kg [10] was 18%, the Average weight [11] was 0.4 g mouse-1 and the ILS at 160 mg/kg [12] was 36%. The Survival range [13] was 9, the Survival range [14] was 11 and the Survival median [15] was 13. For the same compound, the Survival range [16] was 14, the Survival range [17] was 15 and the Survival median [18] was 17. It also gave a Survival median [19] of 17, a Weight change [20] of 2% and a Weight change [21] of -5%. The Weight change [22] was -21%, the Weight change [23] was 7% and the IC50 [24] was 140 µM. It also gave a Survival median [25] of 15.
